pIC50: −log10 of the molar value.

The test system of assay [1] is Puccinia triticina. The assay is described as follows: Antifungal activity against Puccinia recondita f. sp. tritici infected in wheat seedlings at 10 ppm relative to control. The class given is functional. A digest of the protocol:
(§1)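 Test suspension sprayed to run-off on Stevens wheat seedlings. Next day inoculated with a Puccinia recondita f. sp. tritici spore suspension. Held 24 h in a saturated atmosphere at 20 °C, then 7 days in a 20 °C growth chamber before disease rating. Rates in ppm. Given as percent control versus untreated control plants.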

For assay [2], the system named is Parastagonospora nodorum. The assay is described as follows: Antifungal activity against Stagonospora nodorum infected in wheat seedlings at 40 ppm relative to control. In kind it is functional. The gist of the method: (§2)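 Wheat seedlings, treated the day before, inoculated with a Stagonospora nodorum spore suspension. Held in a saturated atmosphere at 20 °C for 48 h, then 5 days in a growth chamber at 22 °C, then disease rated. Rates in ppm. Scored as percent control relative to untreated control plants.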

For assay [3], the system named is Puccinia triticina. The assay is described as follows: Antifungal activity against Puccinia recondita f. sp. tritici infected in wheat seedlings at 2 ppm relative to control. The class given is functional. The gist of the method:
as §1

The test system of assay [4] is Botrytis cinerea. The assay is described as follows: Antifungal activity against Botryotinia fuckeliana infected in orange pixie tomato seedlings at 10 ppm relative to control. In kind it is functional. A digest of the protocol:
(§3)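 Orange Pixie tomato seedlings sprayed to run-off with test suspension, then inoculated next day with a Botryotinia fuckeliana spore suspension. Kept saturated at 20 °C for 48 h, then 1 more day at 24 °C in a growth chamber before rating. Rates in ppm. Expressed as percent control relative to untreated control plants.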

In assay [5] the test system is Parastagonospora nodorum. The assay is described as follows: Antifungal activity against Stagonospora nodorum infected in wheat seedlings at 10 ppm relative to control. In kind it is functional. The gist of the method:
as §2

Assay [6] is described as follows: Antiproliferative activity against human Rhabdomyosarcoma cells after 96 hrs by MTS assay. In kind it is functional, cell-based. To be noted: Rhabdomyosarcoma cell. A digest of the protocol:
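Rhabdomyosarcoma cells (ATCC CCL-136) seeded at 10,000 cells/well and allowed to adhere 1–3 h. Medium then replaced with compound-containing medium over a concentration range. Grown 96 h at 37 °C, 5% CO2. Viable cells read by MTS/PMS formazan after 3–4 h at 37 °C, absorbance 490 nm. Data normalized to solvent-only wells; IC50 in nM.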

In assay [7] the test system is Botrytis cinerea. Put plainly: Antifungal activity against Botryotinia fuckeliana infected in orange pixie tomato seedlings at 2 ppm relative to control. The class given is functional. The gist of the method:
as §3

For assay [8], the system named is Puccinia triticina. Put plainly: Antifungal activity against Puccinia recondita f. sp. tritici infected in wheat seedlings at 40 ppm relative to control. In kind it is functional. The gist of the method:
as §1

In assay [9] the test system is Botrytis cinerea. The assay is described as follows: Antifungal activity against Botryotinia fuckeliana infected in orange pixie tomato seedlings at 40 ppm relative to control. The class given is functional. A digest of the protocol: as §3
The subject of assay [10] is Parastagonospora nodorum. The assay is described as follows: Antifungal activity against Stagonospora nodorum infected in wheat seedlings at 2 ppm relative to control. The class given is functional. A digest of the protocol:
as §2

Assay [11] deals with Botrytis cinerea. Put plainly: Antifungal activity against Botryotinia fuckeliana infected in orange pixie tomato seedlings at 200 ppm relative to control. In kind it is functional. A digest of the protocol:
as §3

Assay [12] deals with Puccinia triticina. The assay is described as follows: Antifungal activity against Puccinia recondita f. sp. tritici infected in wheat seedlings at 200 ppm relative to control. The class given is functional. A digest of the protocol: as §1
Assay [13] relates to Parastagonospora nodorum. Put plainly: Antifungal activity against Stagonospora nodorum infected in wheat seedlings at 200 ppm relative to control. The class given is functional. A digest of the protocol:
as §2

Usually pIC50 stands for the IC50 on a negative log10 scale, so that one unit is a factor of ten. Turning to `CC[C@H](C)Cn1c(-c2c(F)cc(F)cc2F)c(Cl)nc(-n2cccn2)c1=O`, the Activity in assay [1] was 100%; in [2], 100%; in assay [3], 99%; in assay [4] it was 100%; in assay [5], 99%; in assay [7], 100%. The Activity in assay [8] was 100%; in assay [9], 100%; in assay [10], 0%. In addition, the pIC50 in [6] was 7.70.

With `CC[C@H](C)Cn1c(-c2c(F)cc(OCCN(C)C)cc2F)c(Cl)nc(-n2cccn2)c1=O`, the Activity in [11] worked out at 99%; in assay [1], 55%; in assay [12] it was 100%; in assay [4], 0%; in [8], 91%; in assay [9] it was 68%. The negative-log IC50 (pIC50) in assay [6] is 6.68.

As for `CC[C@H](C)Cn1c(-c2c(F)cc(OCCCNC)cc2F)c(Cl)nc(-n2cccn2)c1=O.Cl`, the Activity in assay [11] worked out at 100%; in [1], 99%; in assay [2] it was 88%; in [3] it was 68%; in assay [12], 100%; in [4] it was 99%. Further, the Activity in assay [5] is listed as 33%; in [13], 100%; in assay [7], 21%; in assay [8] it was 100%; in assay [9], 99%; in [10], 0%. In addition, the negative-log IC50 (pIC50) in assay [6] was 9.22.

As to `CC[C@H](C)Cn1c(-c2c(F)cc(OCCCN(C)C)cc2F)c(Cl)nc(-n2cccn2)c1=O`, the Activity is 89% in assay [1]; 0% in assay [2]; 0% in assay [3]; 100% in assay [12]; 94% in assay [4]; 0% in assay [5]. In addition, the Activity was found to be 94% in assay [13]; 0% in [7]; 99% in assay [8]; 94% in assay [9]; 0% in assay [10]. For the same compound, the pIC50 in assay [6] was 8.89.

In the case of `CC[C@H](C)Cn1c(-c2c(F)cc(OC)cc2F)c(Cl)nc(-n2cccn2)c1=O`, the Activity was found to be 99% in [11]; 100% in [1]; 100% in [2]; 99% in [3]; 100% in assay [12]; 99% in [4]. The Activity in [5] is on record as 100%; in assay [13], 100%; in assay [7], 99%; in assay [8], 100%; in [9] it was 99%; in assay [10], 69%. Also, the pIC50 in assay [6] was 8.00.

In the case of `CC(C)Cn1c(-c2ccc(F)cc2Cl)c(Cl)nc(-n2cccn2)c1=O`, the Activity in assay [11] worked out at 100%; in assay [1], 100%; in [2], 100%; in assay [3], 83%; in assay [12] it was 100%; in assay [4] it was 100%. The Activity in assay [5] was 99%; in [13], 100%; in [7], 100%; in [8], 100%; in [9] it was 100%; in [10], 0%.
